Published values from different studies.
Compare with care: the assays were run in different laboratories.
SLC22A8: Organic anion transporter 3 (SLC22A8, Homo sapiens, UniProt Q8TCC7)

Compound	tested on	assay	test system	setting	quantity	result
CCc1nc2c(C)cc(N3CCN(CC(=O)N4CC(O)C4)CC3)cn2c1N(C)c1nc(-c2ccc(F)cc2)c(C#N)s1			human, plasma	oral, 1500 mg, single dose, fed, healthy volunteers	AUC(0-inf)	168000 ng·h/mL
CC(C)(C)c1ccc(O)c(CN(Cc2cc(C(C)(C)C)ccc2O)C2CCC(NC(N)=O)CC2)c1 (stereo not drawn)			male C57BL/6 mouse, brain	intraperitoneal, 5 mg/kg, single dose	tissue/plasma ratio	0.68
CN(C(=O)n1cnc(-c2ccc[n+]([O-])c2)c1)C1CCCCC1	SLC22A8	transporter uptake, inhibitor	HEK293	3 µg/mL	inhibition	10%
CC(C)(O)c1ccccc1-c1ccc2[nH]c(/C=C/c3ccc(C(F)(F)F)cc3)nc2c1			male human, plasma	oral, 10 mg, single dose, fasted	AUC(0-t)	677 ng·h/mL
CC(=O)O[C@H]1C(=O)[C@@]2(C)[C@H]([C@H](OC(=O)c3ccccc3)[C@]3(O)C[C@H](OC(=O)[C@H](O)[C@@H](NC(=O)c4ccccc4)c4ccccc4)C(C)=C1C3(C)C)[C@]1(OC(C)=O)CO[C@@H]1C[C@@H]2O	Bel-7402	cell growth or viability, MTT		48 h	IC50	28.2 µM
O=C(O)CSc1nnc(Br)n1-c1ccc(C2CC2)c2ccccc12	SLC22A8	transporter uptake, inhibitor, radiometric		5 µM, 1 h, oocytes	inhibition	64%
CON=C(N)c1ccc(-c2ccc(-c3ccc(C(N)=NOC)cc3)o2)cc1	Cytochrome P450 4F3 (CYP4F3, Homo sapiens, UniProt Q08477)	enzyme activity, substrate			Km	3.2 µM
CC(C)n1cc(C#N)c2cc(-n3cc(C(=O)O)cn3)ccc21			human, plasma	oral, 10 mg, single dose, fasted, healthy volunteers	AUC(0-t)	1680 ng·h/mL
CCCCNc1cc(C(=O)O)cc(S(N)(=O)=O)c1Oc1ccccc1	SLC22A8	transporter uptake, inhibitor, radiometric		200 µM, 1 h, oocytes	inhibition	97%
